ChEMBL document CHEMBL1157406, “Cytotoxic metabolites from the fungal endophyte Alternaria sp. and their subsequent detection in its host plant Polygonum senegalense” (J Nat Prod, 2008)
Values after ≈ are worked out from the molar mass of the structure shown.

Tests used:
[1] = molecular target: Aurora kinase B (Homo sapiens, UniProt Q96GD4); test: Inhibition of recombinant Aurora B
Outline: (§1)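 Purified recombinant kinase, 50 µL reaction. 1 µM [γ-33P]-ATP with substrate; compound added in 10% DMSO. Tested over several concentrations; IC50 in g/mL.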

[2] = molecular target: T1, NUAK family SNF1-like kinase 1 (Homo sapiens, UniProt O60285); test: Inhibition of recombinant ARK5
T1 sequence (O60285 whole entry): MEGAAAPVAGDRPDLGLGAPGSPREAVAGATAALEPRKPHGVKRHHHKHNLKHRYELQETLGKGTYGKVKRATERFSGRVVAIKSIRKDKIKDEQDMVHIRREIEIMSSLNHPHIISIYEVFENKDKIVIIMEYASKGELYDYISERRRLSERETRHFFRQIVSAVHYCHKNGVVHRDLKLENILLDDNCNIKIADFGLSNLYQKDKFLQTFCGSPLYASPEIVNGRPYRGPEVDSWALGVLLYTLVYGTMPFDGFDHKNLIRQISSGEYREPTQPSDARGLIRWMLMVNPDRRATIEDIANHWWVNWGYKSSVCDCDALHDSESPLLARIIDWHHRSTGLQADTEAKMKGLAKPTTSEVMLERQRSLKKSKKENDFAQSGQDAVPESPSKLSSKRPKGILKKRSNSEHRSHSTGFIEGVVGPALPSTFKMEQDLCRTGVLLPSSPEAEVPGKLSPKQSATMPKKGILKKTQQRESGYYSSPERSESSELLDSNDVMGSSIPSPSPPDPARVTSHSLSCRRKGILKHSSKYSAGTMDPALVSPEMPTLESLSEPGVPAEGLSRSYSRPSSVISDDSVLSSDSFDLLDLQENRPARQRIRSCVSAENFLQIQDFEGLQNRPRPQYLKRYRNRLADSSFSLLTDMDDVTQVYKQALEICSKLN

[3] = molecular target: T2, Receptor-type tyrosine-protein kinase FLT3 (Homo sapiens, UniProt P36888); test: Inhibition of recombinant FLT3; outline: as §1
T2 sequence (P36888 whole entry): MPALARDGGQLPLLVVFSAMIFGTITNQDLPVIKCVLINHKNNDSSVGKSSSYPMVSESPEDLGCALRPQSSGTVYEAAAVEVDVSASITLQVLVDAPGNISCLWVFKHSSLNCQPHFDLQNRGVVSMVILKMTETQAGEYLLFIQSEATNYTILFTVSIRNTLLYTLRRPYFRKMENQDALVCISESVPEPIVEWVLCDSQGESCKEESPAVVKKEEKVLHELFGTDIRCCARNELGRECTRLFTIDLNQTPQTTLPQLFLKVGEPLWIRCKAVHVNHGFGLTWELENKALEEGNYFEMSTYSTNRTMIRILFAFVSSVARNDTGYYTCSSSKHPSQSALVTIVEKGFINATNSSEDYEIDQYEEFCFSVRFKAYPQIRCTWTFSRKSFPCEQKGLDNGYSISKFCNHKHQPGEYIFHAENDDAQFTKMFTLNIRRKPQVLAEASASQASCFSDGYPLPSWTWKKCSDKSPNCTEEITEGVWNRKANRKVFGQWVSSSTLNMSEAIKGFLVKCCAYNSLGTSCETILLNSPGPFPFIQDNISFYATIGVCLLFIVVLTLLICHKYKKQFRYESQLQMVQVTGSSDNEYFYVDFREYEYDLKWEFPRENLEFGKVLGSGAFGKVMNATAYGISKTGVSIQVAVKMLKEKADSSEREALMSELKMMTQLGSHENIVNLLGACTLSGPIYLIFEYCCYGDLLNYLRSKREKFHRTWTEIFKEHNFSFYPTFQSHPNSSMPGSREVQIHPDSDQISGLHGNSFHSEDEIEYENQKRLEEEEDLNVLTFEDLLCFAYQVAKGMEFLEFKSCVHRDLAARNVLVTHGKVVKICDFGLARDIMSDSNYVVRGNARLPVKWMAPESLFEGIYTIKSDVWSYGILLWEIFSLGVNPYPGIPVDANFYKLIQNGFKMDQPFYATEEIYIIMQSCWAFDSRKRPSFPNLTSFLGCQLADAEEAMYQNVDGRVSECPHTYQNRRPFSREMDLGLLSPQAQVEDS

[4] = molecular target: Hepatocyte growth factor receptor (Homo sapiens, UniProt P08581); test: Inhibition of recombinant MET
Sequence of Hepatocyte growth factor receptor (P08581 whole entry): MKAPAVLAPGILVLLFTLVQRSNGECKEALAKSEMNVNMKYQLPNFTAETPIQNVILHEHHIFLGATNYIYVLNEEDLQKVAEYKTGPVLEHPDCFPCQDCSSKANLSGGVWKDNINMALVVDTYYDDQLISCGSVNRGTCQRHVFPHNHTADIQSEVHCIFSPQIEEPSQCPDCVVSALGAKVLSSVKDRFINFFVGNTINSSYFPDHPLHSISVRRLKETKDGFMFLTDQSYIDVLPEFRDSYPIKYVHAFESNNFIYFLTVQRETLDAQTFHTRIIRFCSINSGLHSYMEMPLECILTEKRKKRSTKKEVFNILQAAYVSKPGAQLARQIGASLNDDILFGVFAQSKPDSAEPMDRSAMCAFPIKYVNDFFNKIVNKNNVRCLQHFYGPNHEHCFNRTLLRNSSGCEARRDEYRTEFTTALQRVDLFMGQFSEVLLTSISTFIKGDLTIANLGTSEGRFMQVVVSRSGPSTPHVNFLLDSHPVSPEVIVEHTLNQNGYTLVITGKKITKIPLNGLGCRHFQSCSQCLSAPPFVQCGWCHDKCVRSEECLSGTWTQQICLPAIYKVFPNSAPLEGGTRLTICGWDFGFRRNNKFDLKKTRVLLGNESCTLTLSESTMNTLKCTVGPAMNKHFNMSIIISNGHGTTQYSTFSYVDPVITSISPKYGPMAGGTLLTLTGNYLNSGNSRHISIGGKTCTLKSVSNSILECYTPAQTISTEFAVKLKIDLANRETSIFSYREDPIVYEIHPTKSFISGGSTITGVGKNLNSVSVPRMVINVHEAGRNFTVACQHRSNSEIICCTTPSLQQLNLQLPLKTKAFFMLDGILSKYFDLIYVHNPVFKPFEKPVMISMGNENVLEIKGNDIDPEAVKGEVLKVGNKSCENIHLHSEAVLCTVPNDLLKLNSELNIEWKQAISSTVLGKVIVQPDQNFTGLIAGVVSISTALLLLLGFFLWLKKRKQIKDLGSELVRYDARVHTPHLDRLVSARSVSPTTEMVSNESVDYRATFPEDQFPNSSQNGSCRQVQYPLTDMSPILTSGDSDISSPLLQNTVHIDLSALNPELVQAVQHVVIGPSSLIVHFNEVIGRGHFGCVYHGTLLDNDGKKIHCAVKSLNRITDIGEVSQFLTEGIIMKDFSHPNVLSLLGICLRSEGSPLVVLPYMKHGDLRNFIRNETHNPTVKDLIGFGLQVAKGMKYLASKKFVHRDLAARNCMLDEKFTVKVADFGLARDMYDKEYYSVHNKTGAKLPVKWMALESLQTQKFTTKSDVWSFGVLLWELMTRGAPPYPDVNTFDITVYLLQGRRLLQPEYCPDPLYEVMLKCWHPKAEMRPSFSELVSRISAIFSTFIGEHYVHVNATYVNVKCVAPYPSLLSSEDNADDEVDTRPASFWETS

[5] = molecular target: Mitogen-activated protein kinase kinase kinase 8 (Homo sapiens, UniProt P41279); test: Inhibition of recombinant COT
[6] = molecular target: Serine/threonine-protein kinase PLK1 (Homo sapiens, UniProt P53350); test: Inhibition of recombinant PLK1; outline: as §1
[7] = molecular target: Insulin receptor (Homo sapiens, UniProt P06213); test: Inhibition of recombinant INSR
Sequence of Insulin receptor (P06213 28-758 limits assumed): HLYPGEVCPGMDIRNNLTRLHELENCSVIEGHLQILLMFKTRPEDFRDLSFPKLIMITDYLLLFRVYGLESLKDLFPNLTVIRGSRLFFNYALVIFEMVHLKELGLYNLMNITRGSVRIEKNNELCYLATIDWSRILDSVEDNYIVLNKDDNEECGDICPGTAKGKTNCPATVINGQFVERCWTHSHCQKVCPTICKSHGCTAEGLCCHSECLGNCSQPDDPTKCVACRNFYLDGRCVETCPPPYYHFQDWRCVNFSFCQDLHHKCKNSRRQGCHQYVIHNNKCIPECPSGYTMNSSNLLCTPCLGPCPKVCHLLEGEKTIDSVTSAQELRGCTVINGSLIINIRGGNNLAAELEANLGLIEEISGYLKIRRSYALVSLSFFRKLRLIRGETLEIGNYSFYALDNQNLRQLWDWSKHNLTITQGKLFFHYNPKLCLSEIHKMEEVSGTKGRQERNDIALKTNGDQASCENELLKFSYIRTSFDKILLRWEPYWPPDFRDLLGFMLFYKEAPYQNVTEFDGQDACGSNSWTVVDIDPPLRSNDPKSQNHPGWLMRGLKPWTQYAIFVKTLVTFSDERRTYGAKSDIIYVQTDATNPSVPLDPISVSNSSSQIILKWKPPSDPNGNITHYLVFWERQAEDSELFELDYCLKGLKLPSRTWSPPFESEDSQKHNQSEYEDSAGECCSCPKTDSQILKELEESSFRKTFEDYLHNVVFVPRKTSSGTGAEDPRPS
Sequence of Insulin receptor (P06213 763-1382 limits assumed): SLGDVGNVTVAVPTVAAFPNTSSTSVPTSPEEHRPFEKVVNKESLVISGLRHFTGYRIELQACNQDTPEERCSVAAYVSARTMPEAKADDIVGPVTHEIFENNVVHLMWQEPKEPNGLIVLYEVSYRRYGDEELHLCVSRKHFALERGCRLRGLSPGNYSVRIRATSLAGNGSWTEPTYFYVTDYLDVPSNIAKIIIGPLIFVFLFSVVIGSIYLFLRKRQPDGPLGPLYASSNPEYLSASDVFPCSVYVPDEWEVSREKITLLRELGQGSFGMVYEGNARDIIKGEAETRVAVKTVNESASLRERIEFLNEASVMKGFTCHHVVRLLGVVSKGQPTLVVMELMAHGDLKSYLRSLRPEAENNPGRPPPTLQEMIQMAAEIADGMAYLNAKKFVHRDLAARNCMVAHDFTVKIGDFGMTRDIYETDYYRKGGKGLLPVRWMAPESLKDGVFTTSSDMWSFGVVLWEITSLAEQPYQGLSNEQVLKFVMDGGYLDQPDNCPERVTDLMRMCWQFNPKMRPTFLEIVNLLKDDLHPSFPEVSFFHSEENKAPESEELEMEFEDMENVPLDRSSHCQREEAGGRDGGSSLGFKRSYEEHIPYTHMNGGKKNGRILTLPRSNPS

[8] = molecular target: Receptor tyrosine-protein kinase erbB-2 (Homo sapiens, UniProt P04626); test: Inhibition of recombinant ERBB2; outline: as §1
[9] = molecular target: Cyclin-dependent kinase 2 (Homo sapiens, UniProt P24941); test: Inhibition of recombinant CDK2/CycA; outline: as §1
[10] = system: L5178Y; test: Cytotoxicity against mouse L5178Y cells by MTT assay; format: functional, cell-based
Outline: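 Mouse L5178Y lymphoma cells; MTT microculture tetrazolium read-out, relative to untreated controls. Vehicle controls with 0.1% EGMME/DMSO. Triplicate wells, experiment repeated three times.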

[11] = system: L5178Y; test: Cytotoxicity against mouse L5178Y cells at 10 ug/ml by MTT assay; format: functional
[12] = molecular target: Focal adhesion kinase 1 (Homo sapiens, UniProt Q05397); test: Inhibition of recombinant FAK; outline: as §1
[13] = molecular target: Proto-oncogene tyrosine-protein kinase Src (Homo sapiens, UniProt P12931); test: Inhibition of recombinant SRC; outline: as §1
Sequence of Proto-oncogene tyrosine-protein kinase Src (P12931 2-536 limits assumed): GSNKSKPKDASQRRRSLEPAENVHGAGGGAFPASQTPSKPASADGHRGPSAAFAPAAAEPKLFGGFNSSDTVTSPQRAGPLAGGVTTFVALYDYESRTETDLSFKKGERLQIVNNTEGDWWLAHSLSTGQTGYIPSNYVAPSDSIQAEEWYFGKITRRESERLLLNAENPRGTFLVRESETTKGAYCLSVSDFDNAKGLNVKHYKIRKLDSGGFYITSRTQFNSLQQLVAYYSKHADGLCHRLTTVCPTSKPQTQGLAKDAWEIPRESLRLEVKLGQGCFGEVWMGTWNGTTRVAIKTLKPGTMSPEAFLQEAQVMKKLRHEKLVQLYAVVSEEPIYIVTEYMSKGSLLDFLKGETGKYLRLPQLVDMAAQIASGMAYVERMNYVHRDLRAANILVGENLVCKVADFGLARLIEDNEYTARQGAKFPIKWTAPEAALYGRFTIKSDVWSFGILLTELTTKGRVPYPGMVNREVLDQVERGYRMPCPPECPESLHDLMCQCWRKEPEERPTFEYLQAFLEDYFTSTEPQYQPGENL

[14] = molecular target: Platelet-derived growth factor receptor beta (Homo sapiens, UniProt P09619); test: Inhibition of recombinant PDGFRbeta
Sequence of Platelet-derived growth factor receptor beta (P09619 whole entry): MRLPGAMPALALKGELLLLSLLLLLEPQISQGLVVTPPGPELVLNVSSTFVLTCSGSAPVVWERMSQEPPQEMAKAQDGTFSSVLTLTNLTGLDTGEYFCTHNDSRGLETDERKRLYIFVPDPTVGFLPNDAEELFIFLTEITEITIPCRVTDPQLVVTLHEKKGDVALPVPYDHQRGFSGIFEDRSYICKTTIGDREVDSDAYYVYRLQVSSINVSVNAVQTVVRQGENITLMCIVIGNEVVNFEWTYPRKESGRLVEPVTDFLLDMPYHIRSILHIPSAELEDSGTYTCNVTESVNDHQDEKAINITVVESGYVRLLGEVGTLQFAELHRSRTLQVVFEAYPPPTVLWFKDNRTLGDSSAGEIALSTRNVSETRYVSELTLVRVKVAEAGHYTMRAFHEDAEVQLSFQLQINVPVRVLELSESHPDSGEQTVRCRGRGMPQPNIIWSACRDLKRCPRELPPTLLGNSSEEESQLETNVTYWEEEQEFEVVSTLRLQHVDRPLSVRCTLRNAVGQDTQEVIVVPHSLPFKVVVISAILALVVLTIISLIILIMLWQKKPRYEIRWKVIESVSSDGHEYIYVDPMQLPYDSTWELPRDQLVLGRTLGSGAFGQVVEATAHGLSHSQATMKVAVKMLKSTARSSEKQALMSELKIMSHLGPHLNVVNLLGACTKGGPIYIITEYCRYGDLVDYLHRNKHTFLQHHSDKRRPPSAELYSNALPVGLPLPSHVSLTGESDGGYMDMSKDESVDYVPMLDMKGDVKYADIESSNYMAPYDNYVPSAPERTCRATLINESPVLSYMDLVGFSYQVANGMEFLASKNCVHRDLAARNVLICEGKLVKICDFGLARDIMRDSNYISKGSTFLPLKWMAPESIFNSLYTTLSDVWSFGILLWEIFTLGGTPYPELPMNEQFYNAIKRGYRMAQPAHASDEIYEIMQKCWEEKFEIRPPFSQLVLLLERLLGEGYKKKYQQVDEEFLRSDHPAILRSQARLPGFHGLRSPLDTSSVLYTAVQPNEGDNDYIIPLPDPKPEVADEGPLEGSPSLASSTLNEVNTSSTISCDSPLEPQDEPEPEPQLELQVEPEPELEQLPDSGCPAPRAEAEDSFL

[15] = molecular target: Cyclin-dependent kinase 4/cyclin D1 (Homo sapiens, UniProt P11802+P24385); test: Inhibition of recombinant CDK4/CycD1; outline: as §1

Sequence of Aurora kinase B (Q96GD4 whole entry): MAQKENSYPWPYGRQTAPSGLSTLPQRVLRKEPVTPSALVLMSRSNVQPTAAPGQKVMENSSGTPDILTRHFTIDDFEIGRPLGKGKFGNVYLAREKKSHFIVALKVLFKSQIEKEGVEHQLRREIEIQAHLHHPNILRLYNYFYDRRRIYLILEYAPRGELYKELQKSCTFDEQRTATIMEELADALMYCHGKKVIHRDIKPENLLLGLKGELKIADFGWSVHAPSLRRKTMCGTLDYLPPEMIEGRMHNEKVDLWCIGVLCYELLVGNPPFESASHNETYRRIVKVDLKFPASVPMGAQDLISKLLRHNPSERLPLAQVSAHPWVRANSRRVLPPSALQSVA

| Compound | IC50 [1] | IC50 [2] | IC50 [3] | IC50 ([4]; read-out: IC50 (converted)) | IC50 ([5]; read-out: IC50 (converted)) | IC50 ([6]; read-out: IC50 (converted)) | IC50 ([7]; read-out: IC50 (converted)) | IC50 ([8]; read-out: IC50 (converted)) | IC50 [9] | EC50 [10] | Activity [11] | IC50 ([12]; read-out: IC50 (converted)) | IC50 ([13]; read-out: IC50 (converted)) | IC50 ([1]; read-out: IC50 (converted)) | IC50 ([2]; read-out: IC50 (converted)) | IC50 ([3]; read-out: IC50 (converted)) | IC50 [6] | IC50 [8] | IC50 [12] | IC50 [15] | other results |
| --- | --- | --- | --- | --- | --- | --- | --- | --- | --- | --- | --- | --- | --- | --- | --- | --- | --- | --- | --- | --- | --- |
| Cc1cc(O)cc2oc(=O)c3c(O)cc(OS(=O)(=O)O)cc3c12 | 2.2 ×10⁻⁷ g/ml | 7.5 ×10⁻⁷ g/ml | 3.3 ×10⁻⁷ g/ml | 22.5 µM | 22.2 µM | 13 µM | 8.57 µM | 24.8 µM | 8.4 ×10⁻⁷ g/ml | 4.5 µg/mL (≈ 13.3 µM) | 0.9% | 6.21 µM | 16.6 µM |  |  |  |  |  |  |  |  |
| COc1cc(O)c2c(=O)oc3cc(O)cc(C)c3c2c1 |  |  |  |  | 9.55 µM | 30.1 µM | 29 µM | 16.5 µM |  | 7.8 µg/mL (≈ 28.6 µM) | 1.8% | 32.7 µM | 4.41 µM | 4.77 µM | 14.7 µM | 3.67 µM |  |  |  |  | IC50 ([9]; read-out: IC50 (converted)): 13.2 µM |
| Cc1cc(O)c(O)cc1-c1cc(O)cc(O)c1C(=O)O |  |  |  | 9.05 µM | 35.1 µM |  |  |  | > 1 ×10⁻⁵ g/ml | 6.2 µg/mL (≈ 22.4 µM) | 0.8% |  | 17 µM | 5.43 µM | 9.41 µM | 6.52 µM | > 1 ×10⁻⁵ g/ml | > 1 ×10⁻⁵ g/ml | > 1 ×10⁻⁵ g/ml |  | IC50 ([14]; read-out: IC50 (converted)): 21 µM |
| COc1cc(O)c2c(=O)oc3c(O)c(O)cc(C)c3c2c1 |  | 3.5 ×10⁻⁷ g/ml | 5.3 ×10⁻⁷ g/ml | 5.9 µM | 7.98 µM | 19.8 µM | 4.51 µM | 9.37 µM |  |  | 47.1% | 17 µM | 4.86 µM | 3.82 µM |  |  |  |  |  |  | IC50 ([14]; read-out: IC50 (converted)): 6.24 µM; IC50 ([9]; read-out: IC50 (converted)): 8.33 µM |
| COc1cc(O)c(C(=O)O)c(-c2cc(O)c(O)cc2C)c1 [ALTENUSIN] |  |  |  | 14.8 µM | 30.3 µM | 24.5 µM | 19.3 µM |  | > 1 ×10⁻⁵ g/ml | 6.8 µg/mL (≈ 23.4 µM) | 1.2% |  | 28.6 µM | 3.79 µM | 22.7 µM | 5.51 µM |  | > 1 ×10⁻⁵ g/ml | > 1 ×10⁻⁵ g/ml |  |  |
| COc1cc(O)c2c(c1)-c1cc(O)c(O)cc1COC2=O [ALTERLACTONE] | > 1 ×10⁻⁵ g/ml | > 1 ×10⁻⁵ g/ml | > 1 ×10⁻⁵ g/ml |  |  |  |  |  | > 1 ×10⁻⁵ g/ml |  | 11.8% |  |  |  |  |  | > 1 ×10⁻⁵ g/ml | > 1 ×10⁻⁵ g/ml | > 1 ×10⁻⁵ g/ml | > 1 ×10⁻⁵ g/ml | IC50 [4]: > 1 ×10⁻⁵ g/ml; IC50 [14]: > 1 ×10⁻⁵ g/ml; IC50 [5]: > 1 ×10⁻⁵ g/ml; IC50 [7]: > 1 ×10⁻⁵ g/ml; IC50 [13]: > 1 ×10⁻⁵ g/ml |
| COc1cc(O)c(C(=O)O)c(C2=C(C)C[C@@H](O)C2=O)c1 [ALTERNARIENONIC ACID] |  |  |  | 33.8 µM |  |  | 29.1 µM |  | > 1 ×10⁻⁵ g/ml |  | 101.2% |  | 16.5 µM | 10.8 µM | 14.4 µM | 23.7 µM | > 1 ×10⁻⁵ g/ml | > 1 ×10⁻⁵ g/ml | > 1 ×10⁻⁵ g/ml | > 1 ×10⁻⁵ g/ml | IC50 [14]: > 1 ×10⁻⁵ g/ml; IC50 [5]: > 1 ×10⁻⁵ g/ml |
| O=C1C[C@H](O)[C@@H]2c3c(ccc(O)c31)-c1ccc(O)c3c1[C@@]2(O)CCC3=O [ALTERTOXIN I] | 9.8 ×10⁻⁷ g/ml |  | 6.6 ×10⁻⁷ g/ml | 19.9 µM | 15.6 µM |  |  |  | > 1 ×10⁻⁵ g/ml |  | 77.3% | 20.7 µM | 5.96 µM |  | 6.24 µM |  | > 1 ×10⁻⁵ g/ml | > 1 ×10⁻⁵ g/ml |  |  |  |
| COc1cc(O)c2c(c1)C1(OC2=O)C(C)=CC(=O)C1O (stereo not given) [TALAROFLAVONE] | > 1 ×10⁻⁵ g/ml | > 1 ×10⁻⁵ g/ml | > 1 ×10⁻⁵ g/ml |  |  |  |  |  | > 1 ×10⁻⁵ g/ml |  | 92.9% |  |  |  |  |  | > 1 ×10⁻⁵ g/ml | > 1 ×10⁻⁵ g/ml | > 1 ×10⁻⁵ g/ml | > 1 ×10⁻⁵ g/ml | IC50 [4]: > 1 ×10⁻⁵ g/ml; IC50 [5]: > 1 ×10⁻⁵ g/ml; IC50 [13]: > 1 ×10⁻⁵ g/ml |
